# Compounds with a hit are over-represented: about 4.5% of the library has one in this group of screens.
# OX1R antag-1: antagonists of human orexin 1 receptor (OX1R). 1.8% of 330,000 active. O43613. OX1R-expressing cells, FRET antagonist read-out. inhibition, % at 6.6 µM; in the data active means inhibition mostly above about 38%, no sharp cut-off; inactive means mostly below about 40%;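 further: 0% = agonist challenge alone and 100% = reference antagonist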
# Target sequence (O43613 whole entry, looked up): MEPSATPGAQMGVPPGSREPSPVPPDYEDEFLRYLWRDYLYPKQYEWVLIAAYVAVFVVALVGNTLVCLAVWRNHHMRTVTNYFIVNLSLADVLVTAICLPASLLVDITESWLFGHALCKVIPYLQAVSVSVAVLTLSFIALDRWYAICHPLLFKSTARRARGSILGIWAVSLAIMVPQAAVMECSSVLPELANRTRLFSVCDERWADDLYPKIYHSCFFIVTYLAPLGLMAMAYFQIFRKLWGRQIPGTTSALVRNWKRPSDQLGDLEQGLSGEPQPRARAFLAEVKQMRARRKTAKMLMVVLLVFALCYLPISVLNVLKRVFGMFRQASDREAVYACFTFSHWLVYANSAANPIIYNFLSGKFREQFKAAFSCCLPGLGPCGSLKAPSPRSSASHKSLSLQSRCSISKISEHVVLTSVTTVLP
# TAAR1 antagonist: human TAAR1 antagonism. Q96RJ0. CHO RD-HGA16 TAAR1, Fluo-8 calcium fluorescence, antagonist. inhibition, % at 3 µM. 1.5% of 360,000 active. AID 624466;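 active means inhibition above a per-plate cutoff, the mean inhibition of test compounds on that plate plus 3 SD, cut at about 49% in these data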;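 further: 0% = DMSO plus EC80 beta-PEA response and 100% = DMSO alone without agonist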
#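 Assay system: CHO-derived RD-HGA16 cells stably expressing human TAAR1 plus Gα16. Timing: 140 s kinetic read after compound, 140 s after agonist. Technique: kinetic Fluo-8 calcium fluorescence measurement. Measure: % inhibition of agonist calcium response.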
# OX1R antag-2: blocks the human orexin 1 receptor. CHO/OX1R cells, Fluo-8 calcium fluorescence, orexin A. 0.43% of 330,000 active. O43613. inhibition, % at 5 µM;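 active means inhibition above its plate's threshold, mean inhibition of all tested compounds on the plate plus 3 SD, cut at about 37% in these data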;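 further: 0% = orexin A challenge wells and 100% = SB-334867-A antagonist wells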
# TAAR1 ag: human TAAR1 agonism; Q96RJ0; CHO RD-HGA16 TAAR1, Fluo-8 calcium fluorescence; vehicle wells 0%, saturating PEA agonist 100%; activation, % at 3 µM; 0.99% of 360,000 active;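 active means activation above the mean activation of all test compounds in the run plus 3 SD, cut at about 38% in these data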
#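 Signal – calcium-sensitive Fluo-8 signal, excitation 470-495, emission 515-575 nm · System – RD-HGA16 (CHO) cells co-expressing Gα16 and hTAAR1 · Incubation – 17-24 h seeding, 75 min 37 °C dye, 30 min RT · Compound dosing – 3 µM single concentration · Repeats – no replicates (n 1)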
# GPR7 antagonist: blocks human GPR7 receptor signaling. P48145. GPR7-expressing cells, fluorescence antagonist assay. inhibition, % at 4.4 µM. 1.1% of 290,000 active. AID 1861; in the data active means inhibition above about 16%, passing the limit was not always enough;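 further: cells stimulated with the agonist NPW; 0% = agonist with vehicle and 100% = vehicle without agonist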
# Target sequence (P48145 whole entry, looked up): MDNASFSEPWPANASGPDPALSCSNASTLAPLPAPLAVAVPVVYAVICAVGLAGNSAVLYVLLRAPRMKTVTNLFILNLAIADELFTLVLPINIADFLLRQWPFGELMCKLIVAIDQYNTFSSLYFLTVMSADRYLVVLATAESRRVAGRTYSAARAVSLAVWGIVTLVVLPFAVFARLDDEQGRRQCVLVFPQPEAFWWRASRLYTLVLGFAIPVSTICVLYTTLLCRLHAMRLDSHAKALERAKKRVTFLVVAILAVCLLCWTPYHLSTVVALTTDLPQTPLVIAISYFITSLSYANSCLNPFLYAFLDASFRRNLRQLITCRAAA
# CHO parental Ca: signal in parental CHO cells, OX1R antagonist counter-screen; parental CHO-K1, ATP-induced calcium, Fluo-8 fluorescence; inhibition, % at 5.6 µM; 0.63% of 330,000 active;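 active means inhibition above that plate's mean sample inhibition plus 3 SD, cut at about 26% in these data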;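 further: 0% = ATP-challenged DMSO wells and 100% = DMSO wells without ATP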
#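 Material: parental CHO cells / Compound: single nominal dose of 5.6 µM per compound / Signal: Fluo-8 fluorescence / Replicates: singlicate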
# TAAR1 ag confirm: confirmation of human TAAR1 agonists; shares compounds with TAAR1 ag; CHO RD-HGA16 TAAR1, Fluo-8 calcium fluorescence; scaled: DMSO 0%, maximal phenethylamine 100%; activation, % at 3 µM; 82% of 2,400 active; AID 651783;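 active means activation above a cutoff set at the run's mean compound activation plus 3 SD, cut at about 39% in these data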
# Ga16 nonsel ag: nonselective agonism, TAAR1 counter-screen; AID 651787; shares compounds with TAAR1 ag; activation, % at 3 µM; 50% of 2,400 active; CHO-Ga16 parental, Fluo-8 calcium fluorescence; normalized to maximal ATP response, DMSO zero;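 active means activation above the run cutoff, the mean activation over all tested wells plus 3 SD, cut at about 12% in these data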;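 further: 0% = DMSO wells and 100% = maximal ATP response on the peak over basal ratio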
# TAAR1 desensitize: TAAR1 response desensitization, agonist counter-screen | 46% of 2,400 active | shares compounds with TAAR1 ag | CHO RD-HGA16 hTAAR1, Fluo-8 calcium, beta-PEA response inhibition | inhibition, % at 3 µM | AID 651951;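 active means inhibition above the run cutoff, the mean inhibition of all test compounds plus 3 SD, cut at about 49% in these data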;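 further: beta-PEA stimulus applied at its EC80; loss of beta-PEA calcium signal after compound pretreatment read as receptor desensitization; 0% = DMSO with beta-PEA at EC80 and 100% = DMSO alone without agonist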
# Ga16 nonsel ant: nonselective Ga16 antagonist in TAAR1 agonist counter-screen; CHO-Ga16 ATP-induced calcium, Fluo-8 fluorescence; 39% of 2,400 active; shares compounds with TAAR1 ag; AID 651952; inhibition, % at 3 µM;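 active means inhibition above the plate's mean compound inhibition plus 3 SD, computed per plate, cut at about 22% in these data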;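 further: 0% = EC80 ATP with DMSO and 100% = DMSO wells without ATP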
# An asterisk follows results filed as active; . = no result given.
SMILES,OX1R antag-1,TAAR1 antagonist,OX1R antag-2,TAAR1 ag,GPR7 antagonist,CHO parental Ca,TAAR1 ag confirm,Ga16 nonsel ag,TAAR1 desensitize,Ga16 nonsel ant
COC(=O)C1CCc2c(ccc3c2CCCC3)C1=O (stereo not drawn),.,-18.8,.,-0.1,.,.,.,.,.,.
Cc1c(Cl)cccc1NC(=O)Nc1ccccc1C(N)=O,4.1,-0.2,-8.7,3.3,0.4,-4.7,.,.,.,.
FC(F)(F)c1cc(CCN2CCNC[C@@H]2Cc2ccccc2)cc(C(F)(F)F)c1,-0.7,-0.6,-8.5,57.1*,.,6.1,58.5*,16.7*,32.6,18.5
CC(C)NCCCCOc1ccc(Br)cc1Cl,5.7,12.8,-8.9,3.9,9.4,-9.3,.,.,.,.
N#CC(C#N)=C1NC2(CCCCC2)Cc2ccccc21,4.0,4.2,-13.1,18.9,-4.0,-7.8,.,.,.,.
COc1cc(C)ccc1S(=O)(=O)NC(=O)C1(C)CCN1C(=O)C1(c2ccc(Cl)cc2)CCC1 (stereo not drawn),.,-2.2,.,2.8,.,.,.,.,.,.
CCOc1ccc(-c2c(C(=O)N/N=C/c3ccoc3)nnn2-c2nonc2N)cc1,7.7,-20.2,-1.7,91.7*,-7.7,-0.8,66.1*,28.9*,6.2,9.7
O=C(NCc1ccco1)C(c1ccco1)N(Cc1cccs1)C(=O)Cn1nnc2ccccc21 (stereo not drawn),24.6,8.7,-22.9,6.4,-6.5,-17.6,.,.,.,.
Cn1c(=O)oc2cc(S(=O)(=O)CCC(=O)NCCc3ccccc3)ccc21,0.6,16.1,-5.8,70.5*,6.1,-9.6,29.8,0.5,14.5,7.3
O=C(OCc1ccc(F)cc1)c1cccnc1Cl,7.0,-10.7,-15.2,-1.1,-12.7,4.3,.,.,.,.
COc1ccccc1NC(=O)c1cc[n+](C)cc1,24.8,2.3,-5.4,4.0,-5.8,-3.8,.,.,.,.
Cc1cc(C(F)(F)F)nn1CC(=O)N1CCOCC1,4.7,-13.0,-1.5,0.9,9.5,-3.2,.,.,.,.
Cc1nnc(-n2cccc2)s1,.,2.5,.,0.6,.,.,.,.,.,.
CCC(C)(C)NC(=O)c1ccc2c(c1)N(CC(=O)N1CCCC1)C(=O)C(C)(C)O2,8.4,-3.9,-19.5,2.0,-8.9,-10.7,.,.,.,.
c1ccc(-c2cn(-c3ccccc3)c3[n+]2CCS3)cc1,23.7,17.9,-2.2,2.9,-7.5,10.5,.,.,.,.
Cc1ccc(/C=N/NC(=O)c2nnn(-c3nonc3N)c2-c2ccc3c(c2)OCO3)s1,43.0*,41.6,-4.7,81.7*,-10.0,-2.2,97.2*,60.9*,39.7,20.2
CCOC(=O)c1c(NC(=O)CSc2nnc(C)s2)sc2c1CCCCC2,15.1,-11.0,53.7*,57.7*,5.2,52.1*,40.1*,23.1*,11.9,15.4
COC(=O)C1=C(C)N(Cc2cccc(C(F)(F)F)c2)C(=NCc2ccc(OC)cc2)NC1c1cccc(F)c1 (stereo not drawn),.,55.3*,.,43.4*,.,.,41.6*,24.0*,51.2*,42.4*
Cc1ccccc1C(=O)Oc1cc(N)n(S(=O)(=O)c2ccccc2)n1,18.4,40.8,-27.1,83.8*,5.0,-14.2,8.3,0.7,-8.0,10.1
O=Nc1c(O)[nH]c2ccc(F)cc12,14.6,0.0,0.1,12.4,-11.8,2.8,.,.,.,.
Cc1ccc(/C=N/NC(=O)c2nnn(-c3nonc3N)c2-c2cccs2)cc1,8.9,77.6*,-64.1,131.1*,-4.6,-28.1,128.7*,96.1*,79.0*,42.5*
COC(=O)c1cc(NS(=O)(=O)c2ccc(NC(C)=O)cc2)ccc1Cl,6.6,-15.4,-17.0,2.7,2.5,-8.9,.,.,.,.
CC(C)c1c(C(=O)N/N=C/c2ccsc2)nnn1-c1nonc1N,-0.1,1.6,-23.3,104.7*,-12.6,-2.9,124.2*,82.5*,42.9,17.4
O=C1Nc2ccccc2C(=O)C1(Cl)Cc1ccccc1 (stereo not drawn),23.3,8.7,10.4,47.1*,1.7,-10.8,16.7,7.8,24.3,7.1
CC(OC(=O)CNS(=O)(=O)c1ccc2ccccc2c1)C(=O)N(C)c1ccccc1 (stereo not drawn),48.9,-18.3,-12.2,0.3,0.1,-0.8,.,.,.,.
SMILES,OX1R antag-1,TAAR1 antagonist,OX1R antag-2,TAAR1 ag,GPR7 antagonist,CHO parental Ca,TAAR1 ag confirm,Ga16 nonsel ag,TAAR1 desensitize,Ga16 nonsel ant
COCC(=O)N(C)[C@H]1C[C@H]2c3cc(N4CCN(C)CC4)ccc3CCN2C(=O)[C@H]1[C@H](C)O,.,-5.8,.,3.0,.,.,.,.,.,.
CSCCC(NC(=O)c1ccc([N+](=O)[O-])cc1Cl)C(=O)OCC(=O)C12CC3CC(CC(C3)C1)C2 (stereo not drawn),7.9,-2.1,-14.2,1.8,9.8,-8.3,.,.,.,.
COc1ccc(NS(=O)(=O)c2ccc(NC(=O)c3ccccc3Br)cc2)nn1,6.5,4.3,-2.5,2.3,-1.4,0.3,.,.,.,.
CC(C)c1c(C(=O)N/N=C/c2ccc(C(F)(F)F)cc2)nnn1-c1nonc1N,12.9,79.2*,-26.7,149.7*,20.6,-38.1,120.0*,89.2*,80.4*,39.5*
O/N=C/c1ccc2cccc(OCc3ccccc3)c2n1,8.4,2.9,-8.7,10.4,2.4,-14.6,.,.,.,.
CC(C)c1c(C(=O)N/N=C/c2ccoc2)nnn1-c1nonc1N,17.0,-4.7,-15.8,64.7*,-5.7,-2.4,24.0,32.4*,18.2,7.2
O=C(N[C@@H](Cc1cccnc1)C(=O)N1CCC[C@H]1C(=O)NCCc1ccccc1Cl)c1ccc(Cl)c(Cl)c1,.,91.4*,.,70.8*,.,.,83.9*,4.7,102.8*,21.1
OCCCNCc1ccc(N(c2ccccc2)c2ccccc2)cc1,0.2,-3.1,-24.1,45.4*,4.8,-2.5,72.8*,24.7*,27.1,16.2
